Measured values published in ChEMBL document CHEMBL5120825, “The azulene scaffold from a medicinal chemist's perspective: Physicochemical and in vitro parameters relevant for drug discovery” (Eur J Med Chem, 2022).
≈ marks a conversion by molar mass, not a printed value.

Tests used:
Cytochrome P450 3A4 = Cytochrome P450 3A4 (Homo sapiens, UniProt P08684); assay: Inhibition of CYP3A4 in human liver microsomes using midazolam as substrate preincubated with compound followed by NADPH addition by LC-MS/MS analysis; assay type: ADME, Microsome
Cytochrome P450 2C9 = Cytochrome P450 2C9 (Homo sapiens, UniProt P11712); assay: Inhibition of CYP2C9 in human liver microsomes using diclofenac as substrate preincubated with compound followed by NADPH addition by LC-MS/MS analysis; assay type: ADME, Microsome
Cytochrome P450 2C19 = Cytochrome P450 2C19 (Homo sapiens, UniProt P33261); assay: Inhibition of CYP2C19 in human liver microsomes using mephenytoin as substrate preincubated with compound followed by NADPH addition by LC-MS/MS analysis; assay type: ADME, Microsome
Cytochrome P450 2D6 = Cytochrome P450 2D6 (Homo sapiens, UniProt P10635); assay: Inhibition of CYP2D6 in human liver microsomes using dextromethorphan as substrate preincubated with compound followed by NADPH addition by LC-MS/MS analysis; assay type: ADME, Microsome
Cytochrome P450 2C8 = biological target: T1, Cytochrome P450 2C8 (Homo sapiens, UniProt P10632); assay: Inhibition of CYP2C8 in human liver microsomes using amodiaquine as substrate preincubated with compound followed by NADPH addition by LC-MS/MS analysis; assay type: ADME, Microsome
T1 sequence (P10632 whole entry): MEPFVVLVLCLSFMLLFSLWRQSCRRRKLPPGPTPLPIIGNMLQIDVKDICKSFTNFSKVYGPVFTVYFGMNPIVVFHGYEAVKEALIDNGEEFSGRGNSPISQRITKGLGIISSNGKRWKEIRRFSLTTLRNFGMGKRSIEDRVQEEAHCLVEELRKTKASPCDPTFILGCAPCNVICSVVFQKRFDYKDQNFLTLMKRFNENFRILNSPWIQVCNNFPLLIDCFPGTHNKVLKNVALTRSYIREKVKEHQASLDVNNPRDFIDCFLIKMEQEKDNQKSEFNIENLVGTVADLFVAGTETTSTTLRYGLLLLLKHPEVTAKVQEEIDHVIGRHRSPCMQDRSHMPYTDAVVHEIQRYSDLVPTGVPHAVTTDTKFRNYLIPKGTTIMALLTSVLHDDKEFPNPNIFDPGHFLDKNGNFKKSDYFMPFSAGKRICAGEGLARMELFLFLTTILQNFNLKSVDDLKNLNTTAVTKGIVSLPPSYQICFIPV

[1] = Hydrolytic stability of the compound in aqueous HCl assessed as compound decomposition measured after 3 days by HPLC analysis; assay type: physicochemical; conditions: time 3 day, read-out: Drug degradation
In short: (§1)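 Compound was held for 3 days at 40 °C in 0.1 M HCl in water or in aqueous buffer at pH 7.4. Dissolution was confirmed by eye, and decomposition is reported as % loss of parent.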

[2] = Hydrolytic stability of the compound in aqueous buffer at pH 7.4 assessed as compound decomposition measured after 3 days by HPLC analysis; assay type: physicochemical; conditions: time 3 day, read-out: Drug degradation; in short: as §1
[3] = Stability of the compound at pH 7.4 assessed as half life measured after 24 hrs in presence of GSH by HPLC analysis; assay type: physicochemical; conditions: solution with GSH
[4] = Metabolic stability in human liver microsomes assessed as hepatic blood flow at 1 uM preincubated with compound followed by NADPH addition by LC-MS/MS analysis; assay type: ADME, Microsome; conditions: read-out: QH
[5] = Octanol-water partition coefficient, logD of the compound at pH 11 by HPLC analysis; assay type: physicochemical; conditions: read-out: logD
[6] = Photostability of the compound assessed as compound degradation administered as solid irradiated with sun light and measured after 7 days by HPLC analysis
[7] = Octanol-water partition coefficient, logD of the compound at pH 2 by HPLC analysis; assay type: physicochemical
[8] = Aqueous solubility of the compound at pH 6.8 incubated for 24 hrs under shaking condition by LC-UV analysis; assay type: physicochemical; conditions: aqueous medium
In short: (§2)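 The highest concentration tested was 250 μM, so results are capped at that level. Values are reported in µg/ml.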

[9] = Lipophilicity, logP of the compound; assay type: physicochemical; conditions: octanol/water
[10] = Aqueous solubility of the compound at pH 4.5 incubated for 24 hrs under shaking condition by LC-UV analysis; assay type: physicochemical; conditions: aqueous medium; in short: as §2
[11] = Photostability of the compound at pH 7.1 assessed as compound degradation administered as solution irradiated with sun light and measured after 7 days by HPLC analysis; assay type: physicochemical; conditions: time 7 day, read-out: Drug degradation
In short: (§3)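 Compound in solution was kept for 7 days under "mild" light-stress conditions, with no pH adjustment. The pH listed for each compound is the solution's own intrinsic pH. Result is % degradation of parent.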

[12] = Permeability of the compound at pH 7.4 by PAMPA assay; assay type: ADME; conditions: read-out: permeability
[13] = Aqueous solubility of the compound at pH 2.2 incubated for 24 hrs under shaking condition by LC-UV analysis; assay type: physicochemical; conditions: aqueous medium; in short: as §2
[14] = Photostability of the compound at pH 5.3 assessed as compound degradation administered as solution irradiated with sun light and measured after 7 days by HPLC analysis; assay type: physicochemical; conditions: time 7 day, read-out: Drug degradation; in short: as §3
[15] = Cytotoxicity against human HepG2 cells assessed as cell growth inhibition incubated for 24 hrs by MTT assay; assay type: toxicity, cell-based
In short: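 HepG2 human hepatoma cells were exposed to compound at concentrations up to 400 µM and viability was read by MTT. The result is given in µM.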

[16] = Photostability of the compound assessed as compound degradation administered as aqueous solution irradiated with UV and measured after 24 hrs by HPLC analysis
[17] = Photostability of the compound at pH 8.7 assessed as compound degradation administered as solution irradiated with sun light and measured after 7 days by HPLC analysis; assay type: physicochemical; conditions: time 7 day, read-out: Drug degradation; in short: as §3
[18] = Photostability of the compound at pH 8.6 assessed as compound degradation administered as solution irradiated with sun light and measured after 7 days by HPLC analysis; assay type: physicochemical; conditions: time 7 day, read-out: Drug degradation; in short: as §3
[19] = Dissociation constant, pKa of the compound by dip probe absorption spectroscopy; assay type: physicochemical
[20] = Photostability of the compound at pH 4.0 assessed as compound degradation administered as solution irradiated with sun light and measured after 7 days by HPLC analysis; assay type: physicochemical; conditions: time 7 day, read-out: Drug degradation; in short: as §3
[21] = Photostability of the compound at pH 5.8 assessed as compound degradation administered as solution irradiated with sun light and measured after 7 days by HPLC analysis; assay type: physicochemical; conditions: time 7 day, read-out: Drug degradation; in short: as §3
[22] = Photostability of the compound at pH 4.1 assessed as compound degradation administered as solution irradiated with sun light and measured after 7 days by HPLC analysis; assay type: physicochemical; conditions: time 7 day, read-out: Drug degradation; in short: as §3

Cytochrome P450 2D6, sequence (P10635 whole entry): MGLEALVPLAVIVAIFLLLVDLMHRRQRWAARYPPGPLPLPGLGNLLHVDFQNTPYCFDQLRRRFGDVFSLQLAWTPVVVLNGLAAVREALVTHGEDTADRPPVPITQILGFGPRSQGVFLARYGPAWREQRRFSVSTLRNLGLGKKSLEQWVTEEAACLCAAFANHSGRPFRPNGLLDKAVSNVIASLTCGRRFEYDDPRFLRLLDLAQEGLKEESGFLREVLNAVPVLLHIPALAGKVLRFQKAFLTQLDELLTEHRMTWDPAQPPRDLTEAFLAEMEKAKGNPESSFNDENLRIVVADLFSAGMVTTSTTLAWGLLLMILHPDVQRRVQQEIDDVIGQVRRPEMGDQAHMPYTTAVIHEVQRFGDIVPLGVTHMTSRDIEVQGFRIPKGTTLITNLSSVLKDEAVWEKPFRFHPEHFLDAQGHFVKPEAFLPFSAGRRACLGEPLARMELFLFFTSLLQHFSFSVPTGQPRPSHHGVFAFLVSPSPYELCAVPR
Cytochrome P450 2C19, sequence (P33261 whole entry): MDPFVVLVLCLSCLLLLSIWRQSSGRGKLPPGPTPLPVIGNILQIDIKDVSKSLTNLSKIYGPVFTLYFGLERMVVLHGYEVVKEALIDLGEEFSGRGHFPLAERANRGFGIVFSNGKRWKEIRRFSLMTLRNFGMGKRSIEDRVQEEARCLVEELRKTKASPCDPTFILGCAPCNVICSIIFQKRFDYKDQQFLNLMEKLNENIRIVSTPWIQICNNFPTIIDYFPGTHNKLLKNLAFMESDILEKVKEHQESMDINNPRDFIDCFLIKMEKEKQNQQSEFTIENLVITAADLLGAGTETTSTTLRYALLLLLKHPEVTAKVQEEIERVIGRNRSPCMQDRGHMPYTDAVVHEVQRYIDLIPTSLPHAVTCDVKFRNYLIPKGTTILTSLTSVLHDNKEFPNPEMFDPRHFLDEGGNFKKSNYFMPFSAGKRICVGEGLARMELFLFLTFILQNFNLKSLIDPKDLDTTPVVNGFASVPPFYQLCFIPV
Cytochrome P450 3A4, sequence (P08684 whole entry): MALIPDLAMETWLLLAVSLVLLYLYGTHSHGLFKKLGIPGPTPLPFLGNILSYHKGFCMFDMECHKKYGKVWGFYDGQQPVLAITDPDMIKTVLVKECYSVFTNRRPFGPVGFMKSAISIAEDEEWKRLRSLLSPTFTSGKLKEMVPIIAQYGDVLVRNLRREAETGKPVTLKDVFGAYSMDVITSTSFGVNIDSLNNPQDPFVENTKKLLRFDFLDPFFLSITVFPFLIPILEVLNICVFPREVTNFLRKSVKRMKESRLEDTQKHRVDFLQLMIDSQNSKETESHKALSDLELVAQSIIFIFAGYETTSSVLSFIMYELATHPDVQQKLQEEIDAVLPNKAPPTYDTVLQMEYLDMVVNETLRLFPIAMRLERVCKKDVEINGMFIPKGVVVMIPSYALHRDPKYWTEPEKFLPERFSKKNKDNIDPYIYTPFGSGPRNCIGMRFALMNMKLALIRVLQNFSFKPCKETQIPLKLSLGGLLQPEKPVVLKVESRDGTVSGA
Cytochrome P450 2C9, sequence (P11712 whole entry): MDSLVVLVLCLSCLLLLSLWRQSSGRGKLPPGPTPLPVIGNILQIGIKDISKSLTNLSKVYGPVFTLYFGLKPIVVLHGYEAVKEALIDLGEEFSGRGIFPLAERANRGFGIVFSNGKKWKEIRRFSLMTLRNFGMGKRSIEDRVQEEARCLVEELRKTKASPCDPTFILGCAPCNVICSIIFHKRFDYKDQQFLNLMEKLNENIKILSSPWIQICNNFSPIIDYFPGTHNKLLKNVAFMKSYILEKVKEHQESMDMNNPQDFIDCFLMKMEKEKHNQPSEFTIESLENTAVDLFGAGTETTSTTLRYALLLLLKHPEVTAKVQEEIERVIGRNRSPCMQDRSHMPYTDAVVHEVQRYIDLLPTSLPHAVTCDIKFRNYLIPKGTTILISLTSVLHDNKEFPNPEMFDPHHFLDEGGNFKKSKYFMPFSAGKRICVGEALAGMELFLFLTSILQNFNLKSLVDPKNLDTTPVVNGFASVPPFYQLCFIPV

| SMILES | IC50 (Cytochrome P450 3A4) [µM] | IC50 (Cytochrome P450 2C9) [µM] | IC50 (Cytochrome P450 2C19) [µM] | IC50 (Cytochrome P450 2D6) [µM] | IC50 (Cytochrome P450 2C8) [µM] | half-life [3] [days] | hepatic extraction ratio at 1 µM [4] | logD [5] | degraded at 168 h [6] [%] | logD ([7]; read-out: logD) | solubility thermodynamic at 24 h [8] [mg/mL] | logP ([9]; read-out: logP) | solubility thermodynamic at 24 h [10] [mg/mL] | Papp [12] [nm/s] | solubility thermodynamic at 24 h [13] [mg/mL] | further results |
| --- | --- | --- | --- | --- | --- | --- | --- | --- | --- | --- | --- | --- | --- | --- | --- | --- |
| O=C(O)c1ccc2ccc(C(=O)c3ccc(C(F)(F)F)cc3)c-2cc1 | > 50 | > 50 | > 50 | > 50 | 13 |  |  |  |  |  |  |  |  |  |  |  |
| O=C(Cn1ccccc1=O)Nc1cc2cccccc-2c1 |  |  |  |  |  | > 41.7 | < 0.23 | 1.7 | < 0.5 | 2 | 0.002 (≈ 7.19 µM) | 1.7 | 0.002 (≈ 7.19 µM) | 37 | 0.004 (≈ 14.4 µM) | degraded at 72 h [1]: 3.5%; degraded at 72 h [2]: < 0.5%; degraded at 168 h [11]: 85% |
| C=CC(=O)N1C[C@H](Nc2ncnc3[nH]ccc23)CC[C@@H]1C [RITLECITINIB] |  |  |  |  |  | 1.33 |  |  |  |  |  |  |  |  |  |  |
| CN(C)C(=O)Cc1ccc2cccc-2cc1 |  |  |  |  |  | > 41.7 | 0.27 | 2.2 | < 0.5 | 2.5 | > 0.043 | 2.2 | > 0.045 | 87 | > 0.044 | degraded at 72 h [1]: 2%; degraded at 72 h [2]: < 0.5%; degraded at 168 h [14]: 12% |
| COCC(=O)Nc1cc2cccccc-2c1 | > 50 | > 50 | 22 | > 50 | > 50 |  |  |  |  |  |  |  |  |  |  | EC50 at 24 h [15]: > 400 µM |
| CN(C)C(=O)c1cccc2ccccc12 |  |  |  |  |  |  | < 0.23 | 1.8 |  |  | > 0.043 |  | > 0.05 | 83 | > 0.047 | degraded at 24 h [16]: < 0.5%; logD [7]: 2.2; logP [9]: 1.8 |
| c1cc2ccc(CN3CCCCC3)ccc-2c1 | > 50 | > 50 | 2.3 | 17 | > 50 |  | 0.75 | > 5.5 | < 0.5 | 0.8 | 0.031 (≈ 138 µM) | > 5.5 |  | 34 | > 0.056 | degraded at 168 h [17]: 3.5% |
| CN(C)C(=O)c1ccc2cccccc1-2 | > 50 | > 50 | > 50 | > 50 | > 50 | > 41.7 | 0.67 | 1.6 | < 0.5 |  | > 0.04 |  | > 0.044 | 76 | > 0.043 | degraded at 24 h [16]: 100%; degraded at 72 h [1]: < 0.5%; degraded at 72 h [2]: < 0.5%; degraded at 168 h [18]: 3%; logD [7]: 2.1; EC50 at 24 h [15]: > 400 µM; logP [9]: 1.6 |
| O=C(O)c1c[nH]c2ccccc12 |  |  |  |  |  |  |  |  |  |  |  |  |  |  |  | pKa [19]: 5.29 |
| O=C(O)c1ccc2cccc-2cc1 |  |  |  |  |  | > 41.7 |  |  | < 0.5 |  |  |  |  |  |  | degraded at 168 h [20]: < 0.5%; degraded at 72 h [1]: 1.5%; degraded at 72 h [2]: < 0.5%; pKa [19]: 3.5 |
| O=C(O)c1ccc2cccccc1-2 |  |  |  |  |  |  |  |  |  |  |  |  |  |  |  | pKa [19]: 5.1 |
| O=C(NCCO)c1ccc2ccc(C(=O)c3ccccc3)c-2cc1 | > 50 | > 50 | > 50 | > 50 | > 50 |  | < 0.23 | 2.2 | < 0.5 | 2.3 | 0.004 (≈ 12.5 µM) | 2.2 | 0.006 (≈ 18.8 µM) | 18 | 0.014 (≈ 43.8 µM) | degraded at 168 h [21]: < 0.5% |
| CN(C)C(=O)c1cn(C)c2ccccc12 |  |  |  |  |  |  | 0.55 | 1.3 |  |  | > 0.051 |  | > 0.051 | 67 | > 0.051 | degraded at 24 h [16]: < 0.5%; logD [7]: 1.8; logP [9]: 1.3 |
| CN(C)C(=O)c1c[nH]c2ccccc12 |  |  |  |  |  |  | 0.25 | 0.4 |  |  | > 0.044 |  | > 0.047 | 22 | > 0.047 | degraded at 24 h [16]: < 0.5%; logD [7]: 1.1; logP [9]: 0.4 |
| COc1cccc(C(=O)c2ccc3ccc(C(=O)O)ccc2-3)c1 | > 50 | > 50 | > 50 | > 50 | 22 |  |  |  |  |  |  |  |  |  |  |  |
| O=C(O)c1ccc2c(C(=O)c3ccccc3)cc(C(=O)c3ccccc3)c-2cc1 | > 50 | 12 | > 50 | > 50 | 1.5 |  |  |  |  |  |  |  |  |  |  |  |
| COC(=O)c1ccc2ccc(C(=O)N(C)C)c-2cc1 |  |  |  |  |  | > 41.7 |  | 2.1 |  | 2.3 | > 0.064 | 2.1 | 0.05 (≈ 194 µM) | 74 | > 0.064 |  |
| O=C(Nc1cc2cccccc-2c1)c1cccnc1 |  |  |  |  |  |  | 0.71 | 1.3 |  | 1.3 | 0.002 (≈ 8.06 µM) | 2.4 | 0.003 (≈ 12.1 µM) | 48 | 0.043 (≈ 173 µM) |  |
| c1ccc2cc(CN3CCCCC3)ccc2c1 |  |  |  |  |  |  | 0.72 | > 5.5 |  | 0.9 | 0.027 (≈ 120 µM) | > 5.5 | 0.03 (≈ 133 µM) | 46 | 0.034 (≈ 151 µM) |  |
| O=C(O)c1ccc2ccc(C(=O)c3ccccc3)c-2cc1 | > 50 | > 50 | > 50 | > 50 | > 50 | > 41.7 |  |  | < 0.5 |  |  |  |  |  |  | degraded at 168 h [22]: < 0.5%; pKa [19]: 3.2 |
| NC(=O)C1CCN(C(=O)c2ccc3cccccc2-3)CC1 | > 50 | > 50 | > 50 | > 50 | > 50 |  | < 0.23 | 0.6 |  |  | > 0.058 |  | > 0.057 | 5 | > 0.071 | logD [7]: 1.2; EC50 at 24 h [15]: > 400 µM; logP [9]: 0.6 |
